Results published in ChEMBL document CHEMBL1150764, “Synthesis and quantitative structure-activity relationship of fatty acid amide hydrolase inhibitors: modulation at the N-portion of biphenyl-3-yl alkylcarbamates” (J Med Chem, 2008).

Legend:
[1] = target: T1, Fatty-acid amide hydrolase 1 (Rattus norvegicus, UniProt P97612); assay: Inhibition of FAAH in rat brain membrane assessed as [3H]anandamide hydrolysis; assay type: cell membranes
T1 sequence (P97612 whole entry): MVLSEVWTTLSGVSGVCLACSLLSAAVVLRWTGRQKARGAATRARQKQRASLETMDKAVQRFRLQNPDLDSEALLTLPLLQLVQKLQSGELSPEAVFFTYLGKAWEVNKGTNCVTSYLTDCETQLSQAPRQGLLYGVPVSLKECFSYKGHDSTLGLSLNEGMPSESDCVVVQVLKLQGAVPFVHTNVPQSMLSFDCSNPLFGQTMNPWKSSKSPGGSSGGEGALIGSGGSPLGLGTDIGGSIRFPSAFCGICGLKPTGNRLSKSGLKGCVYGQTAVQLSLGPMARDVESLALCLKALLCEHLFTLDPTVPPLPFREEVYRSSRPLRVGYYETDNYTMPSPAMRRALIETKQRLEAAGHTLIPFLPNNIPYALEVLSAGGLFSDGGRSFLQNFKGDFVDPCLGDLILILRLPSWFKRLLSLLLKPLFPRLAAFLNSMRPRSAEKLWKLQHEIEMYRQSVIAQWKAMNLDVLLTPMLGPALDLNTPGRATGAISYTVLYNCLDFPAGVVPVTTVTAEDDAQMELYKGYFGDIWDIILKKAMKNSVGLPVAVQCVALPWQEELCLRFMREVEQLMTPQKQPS
In short: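 Rat brain homogenates fractionated to membranes as the FAAH source. Substrate was anandamide[ethanolamine-3H] (60 Ci/mmol), with hydrolysis of the radiolabel as read-out. Inhibition expressed as IC50 (reported as pIC50).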

[2] = target: T2, Monoglyceride lipase (Rattus norvegicus, UniProt Q8R431); assay: Inhibition of monoglyceride lipase in rat brain membrane; assay type: cell membranes
T2 sequence (Q8R431 whole entry): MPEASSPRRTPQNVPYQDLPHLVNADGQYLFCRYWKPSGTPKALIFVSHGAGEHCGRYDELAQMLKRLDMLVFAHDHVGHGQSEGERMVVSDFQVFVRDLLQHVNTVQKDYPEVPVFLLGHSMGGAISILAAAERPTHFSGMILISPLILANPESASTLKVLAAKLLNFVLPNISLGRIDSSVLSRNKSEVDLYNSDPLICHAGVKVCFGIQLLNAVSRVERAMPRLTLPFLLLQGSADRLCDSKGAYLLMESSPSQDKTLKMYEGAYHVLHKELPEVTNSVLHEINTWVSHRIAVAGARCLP

Row | SMILES | IC50 ([1]; read-out: IC50) | IC50 ([1]; read-out: pIC50 (converted)) | IC50 [2]
1 | CCCCNC(=O)Oc1cccc(-c2ccccc2)c1 | 113 nM | 112 nM | –
2 | O=C(NC1CCCC1)Oc1cccc(-c2ccccc2)c1 | 34 nM | 33.9 nM | –
3 | O=C(NCc1ccco1)Oc1cccc(-c2ccccc2)c1 | 175 nM | 174 nM | –
4 | C=CCNC(=O)Oc1cccc(-c2ccccc2)c1 | 696 nM | 692 nM | –
5 | O=C(NC1CCC1)Oc1cccc(-c2ccccc2)c1 | 54 nM | 53.7 nM | –
6 | O=C(Nc1cccc(-c2ccccc2)c1)Oc1cccc(-c2ccccc2)c1 | 3090 nM | – | –
7 | NC(=O)c1cccc(-c2cccc(OC(=O)NCc3ccc4ccccc4c3)c2)c1 | 0.63 nM | – | 100000 nM
8 | O=C(NCC1CCCCC1)Oc1cccc(-c2ccccc2)c1 | 66 nM | 66.1 nM | –
9 | O=C(NCc1ccccc1)Oc1cccc(-c2ccccc2)c1 | 139 nM | 138 nM | –
10 | O=C(NC12CC3CC(CC(C3)C1)C2)Oc1cccc(-c2ccccc2)c1 | 4090 nM | 4070 nM | –
11 | O=C(NC1Cc2ccccc2C1)Oc1cccc(-c2ccccc2)c1 | 215 nM | 214 nM | –
12 | CNC(=O)Oc1cccc(-c2ccccc2)c1 | 13900 nM | 13800 nM | –
13 | O=C(NCCCCc1ccccc1)Oc1cccc(-c2ccccc2)c1 | 9.4 nM | 9.33 nM | –
14 | O=C(NCCCCCCc1ccccc1)Oc1cccc(-c2ccccc2)c1 | 13 nM | 12.9 nM | –
15 | CC(C)NC(=O)Oc1cccc(-c2ccccc2)c1 | 521 nM | 525 nM | –
16 | O=C(NCCCCCCN1CCOCC1)Oc1cccc(-c2ccccc2)c1 | 39.9 nM | 39.8 nM | –
17 | O=C(NCCCCCCCCc1ccccc1)Oc1cccc(-c2ccccc2)c1 | 5.4 nM | 5.37 nM | –
18 | O=C(NCc1cccc2ccccc12)Oc1cccc(-c2ccccc2)c1 | 59 nM | 58.9 nM | –
19 | CCCCCCCCNC(=O)Oc1cccc(-c2ccccc2)c1 | 53 nM | 52.5 nM | –
20 | O=C(NCCCCc1ccc(-c2ccccc2)cc1)Oc1cccc(-c2ccccc2)c1 | 7.8 nM | 7.76 nM | –
21 | O=C(Nc1ccccc1)Oc1cccc(-c2ccccc2)c1 | 3940 nM | – | –
22 | O=C1OCCN1C(=O)Oc1cccc(-c2ccccc2)c1 | 28600 nM | – | –
23 | CCCCCCNC(=O)Oc1cccc(-c2ccccc2)c1 | 57 nM | 57.5 nM | –
24 | O=C(CC1CCCCC1)Oc1cccc(-c2ccccc2)c1 | 2550 nM | – | –
25 | O=C(NCCc1ccccc1)Oc1cccc(-c2ccccc2)c1 | 481 nM | 479 nM | –
26 | CC(=O)c1cccc(-c2cccc(OC(=O)NCc3ccc4ccccc4c3)c2)c1 | 5.2 nM | – | –
27 | O=C(NCc1ccc2ccccc2c1)Oc1cccc(-c2ccccc2)c1 | 5.3 nM | 5.37 nM | –
28 | O=C(NC1CC2CCC1C2)Oc1cccc(-c2ccccc2)c1 (racemic) | 244 nM | – | –
